Data taken from ChEMBL document CHEMBL1122112, “Imidodisulfamides. 1. A novel class of antagonists of slow-reacting substance of anaphylaxis” (1982).

Species on record: Cavia porcellus
Experiment: Percent inhibition of slow reacting substance of anaphylaxis (SRS-A) induced contractions of isolated guinea pig ileum at 50 uM concentration.
Type: functional
Outline: (§1)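 Ileum segments proximal to Peyer's patch from male albino Hartley guinea pigs (400-600 g), in modified Tyrode's at 37.5 °C gassed with 95% O2-5% CO2. Isometric contractions recorded. Partially purified guinea pig SRS-A applied at a level giving 60-80% of maximal contraction until responses are reproducible, then reapplied after incubation with compound. Controls receive vehicle. Inhibition is the mean % change in treated tissue minus the mean % change in controls. FPL-55712 serves as reference.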
For `COc1ccccc1CCNS(=O)(=O)NS(=O)(=O)NCCc1ccccc1OC`, the inhibition at 50 µM was 0.2%.
`Cc1cccc(NS(=O)(=O)NS(=O)(=O)Nc2cccc(C)c2)c1` gave an inhibition at 50 µM of 13%.
In the case of `O=S(=O)(Nc1ccc(C(F)(F)F)cc1)NS(=O)(=O)Nc1ccc(C(F)(F)F)cc1`, the inhibition at 50 µM is reported as 86%.
`O=[N+]([O-])c1ccc(CCNS(=O)(=O)NS(=O)(=O)NCCc2ccc([N+](=O)[O-])cc2)cc1` was tested, and the inhibition at 50 µM was 19%.
Compound `CSc1cccc(NS(=O)(=O)NS(=O)(=O)Nc2cccc(SC)c2)c1` has an inhibition at 50 µM of 12%.
For `CC(=O)c1ccc(NS(=O)(=O)NS(=O)(=O)Nc2ccc(C(C)=O)cc2)cc1`, the inhibition at 50 µM was -11%.
For `O=S(=O)(NCCc1ccc(Br)cc1)NS(=O)(=O)NCCc1ccc(Br)cc1`, the inhibition at 50 µM was 72%.
`COc1cccc(CCNS(=O)(=O)NS(=O)(=O)NCCc2cccc(OC)c2)c1` was tested, and the inhibition at 50 µM was 9%.
Work on `O=S(=O)(Nc1ccc(F)cc1)NS(=O)(=O)Nc1ccc(F)cc1` yielded an inhibition at 50 µM of 1%.
With `N#Cc1ccc(NS(=O)(=O)NS(=O)(=O)Nc2ccc(C#N)cc2)cc1` the inhibition at 50 µM was -8%.
`O=S(=O)(Nc1cccc(Cl)c1)NS(=O)(=O)Nc1cccc(Cl)c1` gave an inhibition at 50 µM of 16%.
For `O=S(=O)(NCCc1ccc(O)cc1)NS(=O)(=O)NCCc1ccc(O)cc1`, the inhibition at 50 µM was 7%.
For `O=S(=O)(NCCc1cccc(Cl)c1)NS(=O)(=O)NCCc1cccc(Cl)c1`, the inhibition at 50 µM was 16%.
For `O=S(=O)(Nc1cccc(F)c1)NS(=O)(=O)Nc1cccc(F)c1`, the inhibition at 50 µM was 10%.
With `O=S(=O)(NCCc1cccc(C(F)(F)F)c1)NS(=O)(=O)NCCc1cccc(C(F)(F)F)c1` the inhibition at 50 µM was 32%.
`Cc1ccc(CCNS(=O)(=O)NS(=O)(=O)NCCc2ccc(C)cc2)cc1` gave an inhibition at 50 µM of 1%.
`O=S(=O)(Nc1cccc(Br)c1)NS(=O)(=O)Nc1cccc(Br)c1` was tested, and the inhibition at 50 µM was 38%.
Compound `O=S(=O)(Nc1ccc(Br)cc1)NS(=O)(=O)Nc1ccc(Br)cc1` has an inhibition at 50 µM of 47%.
`O=S(=O)(Nc1ccc(Cl)cc1)NS(=O)(=O)Nc1ccc(Cl)cc1` was tested, and the inhibition at 50 µM was -2%.
Compound `COc1ccc(CCNS(=O)(=O)NS(=O)(=O)NCCc2ccc(OC)cc2)cc1` has an inhibition at 50 µM of 18%.
For `O=S(=O)(Nc1cccc(C(F)(F)F)c1)NS(=O)(=O)Nc1cccc(C(F)(F)F)c1`, the inhibition at 50 µM was 34%.

Species on record: Cavia porcellus
Experiment: Percent inhibition of slow reacting substance of anaphylaxis (SRS-A) induced contractions of isolated guinea pig ileum at 10 uM concentration.
Type: functional
Outline: as §1
With `O=S(=O)(NCCCCc1ccccc1)NS(=O)(=O)NCCCCc1ccccc1` the inhibition at 10 µM was 40%.
Work on `O=S(=O)(NCCCCCCc1ccccc1)NS(=O)(=O)NCCCCCCc1ccccc1` yielded an inhibition at 10 µM of 15%.
In the case of `O=S(=O)(NCCc1ccc(Cl)c(Cl)c1)NS(=O)(=O)NCCc1ccc(Cl)c(Cl)c1`, the inhibition at 10 µM is reported as 43%.
`O=S(=O)(Nc1ccc(C(F)(F)F)cc1)NS(=O)(=O)Nc1ccc(C(F)(F)F)cc1` showed an inhibition at 10 µM of 24%.
`O=S(=O)(NCCc1ccccc1Cl)NS(=O)(=O)NCCc1ccccc1Cl` was tested, and the inhibition at 10 µM was 8%.
Compound `O=S(=O)(NCCCCCc1ccccc1)NS(=O)(=O)NCCCCCc1ccccc1` has an inhibition at 10 µM of 8%.
For `O=S(=O)(NCCCCc1ccc(Cl)cc1)NS(=O)(=O)NCCCCc1ccc(Cl)cc1`, the inhibition at 10 µM was 22%.
Work on `O=S(=O)(NCc1ccccc1)NS(=O)(=O)NCc1ccccc1` yielded an inhibition at 10 µM of 0.2%.

Species on record: Cavia porcellus
Experiment: Percent inhibition of slow reacting substance of anaphylaxis (SRS-A) induced contractions of isolated guinea pig ileum at 20 uM concentration.
Type: functional
Outline: as §1
With `O=S(=O)(NCCc1ccc(Cl)cc1)NS(=O)(=O)NCCc1ccc(Cl)cc1` the inhibition at 20 µM was 62%.
For `O=S(=O)(Nc1ccccc1)NS(=O)(=O)Nc1ccccc1`, the inhibition at 20 µM was 6%.
`O=S(=O)(NCCCc1ccccc1)NS(=O)(=O)NCCCc1ccccc1` gave an inhibition at 20 µM of 15%.
`O=S(=O)(NCCc1ccccc1)NS(=O)(=O)NCCc1ccccc1` gave an inhibition at 20 µM of 7%.

Species on record: Cavia porcellus
Experiment: Percent inhibition of slow reacting substance of anaphylaxis (SRS-A) induced contractions of isolated guinea pig ileum at 5 uM concentration.
Type: functional
Outline: as §1
With `O=S(=O)(NCCc1cccc(SC(F)(F)F)c1)NS(=O)(=O)NCCc1cccc(SC(F)(F)F)c1` the inhibition at 5 µM was -6%.
With `CCCCc1ccc(NS(=O)(=O)NS(=O)(=O)Nc2ccc(CCCC)cc2)cc1` the inhibition at 5 µM was 5%.
`CCOC(=O)c1ccc(NS(=O)(=O)NS(=O)(=O)Nc2ccc(C(=O)OCC)cc2)cc1` was tested, and the inhibition at 5 µM was -5%.
